Laboratory results reported in ChEMBL document CHEMBL1139935, “Discovery of novel indazole-linked triazoles as antifungal agents” (2007).
Converted amounts (≈) assume the structure as drawn.

Legend:
[1] = tested on: Aspergillus fumigatus; assay: Antifungal activity against Aspergillus fumigatus ATCC 16424 by broth microdilution assay; type: functional
[2] = tested on: HepG2; assay: Cytotoxicity against human HepG2 cells at 50 uM by neutral red uptake assay; type: functional
[3] = tested on: Aspergillus niger; assay: Antifungal activity against Aspergillus niger ATCC 9042 by broth microdilution assay; type: functional
[4] = tested on: Aspergillus terreus; assay: Antifungal activity against Aspergillus terreus ATCC 28301 by broth microdilution assay; type: functional
[5] = tested on: Nakaseomyces glabratus; assay: Antifungal activity against Candida glabrata ATCC 34138 by broth microdilution assay; type: functional
[6] = tested on: Aspergillus flavus; assay: Antifungal activity against Aspergillus flavus ATCC MYA-1004 by broth microdilution assay; type: functional
[7] = tested on: Clavispora lusitaniae; assay: Antifungal activity against Candida lusitaniae ATCC 42720 by broth microdilution assay; type: functional
[8] = tested on: Candida parapsilosis; assay: Antifungal activity against Candida parapsilosis ATCC 21019 by broth microdilution assay; type: functional; conditions: Lodderomyces parapsilosis
[9] = tested on: Pichia kudriavzevii; assay: Antifungal activity against Candida krusei ATCC 6528 by broth microdilution assay; type: functional
[10] = tested on: Candida albicans; assay: Antifungal activity against Candida albicans ATCC 36082 by broth microdilution assay; type: functional
[11] = tested on: Cryptococcus neoformans; assay: Antifungal activity against Cryptococcus neoformans ATCC 24065 by broth microdilution assay
[12] = tested on: Candida tropicalis; assay: Antifungal activity against Candida tropicalis ATCC 750 by broth microdilution assay; type: functional
[13] = tested on: HepG2; assay: Cytotoxicity against human HepG2 cells by neutral red uptake assay; type: functional
Outline: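 Human hepatoma HepG2 cells; neutral red uptake read-out following a previously described protocol; the value is the CC50 (concentration giving half-maximal cytotoxicity); ketoconazole served as reference agent.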

[14] = tested on: Candida albicans; assay: Antifungal activity against systemic Candida albicans ATCC 36082 infection model in ICR mouse assessed as survival at 20 mg/kg, po; type: functional
Outline: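 C. albicans ATCC 36082 given systemically, about 5 × 10⁵ cells per animal. Oral dosing at 20 mg/kg once daily started 2 h post-infection and continued for 7 consecutive days. Read-out was mean survival days, compared against an untreated infected control group.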

Compound | MIC80 [1] [mg/L] | inhibition at 50 µM [2] [%] | MIC80 [3] [mg/L] | MIC80 [4] [mg/L] | MIC80 [5] [mg/L] | MIC80 [6] [mg/L] | MIC80 [7] [mg/L] | MIC80 [8] [mg/L] | MIC80 [9] [mg/L] | MIC80 [10] [mg/L] | MIC80 [11] [mg/L] | MIC80 [12] [mg/L] | CC50 [13] [µM] | Survival [14] [days]
Cc1nn([C@H](C)[C@](O)(Cn2cncn2)c2ccc(F)cc2F)c2ccc(C(F)(F)F)cc12 | > 16 | 2.9 | > 16 | > 16 | 8 (≈ 17.7 µM) | > 16 | 0.25 (≈ 0.554 µM) | 1 (≈ 2.22 µM) | 4 (≈ 8.86 µM) | ≤ 0.015 | 1 (≈ 2.22 µM) | > 8 | – | –
C[C@@H](n1cc2cc(Br)ccc2n1)[C@](O)(Cn1cncn1)c1ccc(F)cc1F | 0.25 (≈ 0.558 µM) | – | 1 (≈ 2.23 µM) | 0.5 (≈ 1.12 µM) | 2 (≈ 4.46 µM) | 0.5 (≈ 1.12 µM) | ≤ 0.015 | ≤ 0.015 | 0.125 (≈ 0.279 µM) | ≤ 0.015 | ≤ 0.015 | ≤ 0.015 | 141 | 13.5
Cc1nn([C@H](C)[C@](O)(Cn2cncn2)c2ccc(F)cc2F)c2cccc(F)c12 | 16 (≈ 39.9 µM) | 8.1 | > 16 | > 16 | 8 (≈ 19.9 µM) | > 16 | 0.125 (≈ 0.311 µM) | 0.25 (≈ 0.623 µM) | 1 (≈ 2.49 µM) | ≤ 0.015 | 0.125 (≈ 0.311 µM) | 1 (≈ 2.49 µM) | – | –
